This note sets out measurements from ChEMBL document CHEMBL3044914, “Synthesis of novel 12-aryl-8,9,10,12-tetrahydrobenzo[a]xanthene-11-thiones and evaluation of their biocidal effects” (2012).

In brackets after ≈: the same amount, converted by molar mass.

The nature of assay [1]: Inhibition of soil urease assessed as urea-N level at 1% compound level measured after 9 hr. The following applies: concentration not given here. The method, boiled down:
(§1)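 Soil from cultivated institute farm fields, 50 g air-dried per beaker, moisture kept daily with distilled water. Compound in acetone added at 1% of applied urea-N (0.1 mg); urea-alone control; completely randomized design, three replicates. 5 g samples taken at 9 and 27 h, extracted with 1 M sodium sulfate containing phenyl mercuric acetate to stop hydrolysis; urea-N estimated.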

Assay [2] is described as follows: Inhibition of soil urease assessed as urea-N level at 1% compound level measured after 27 hr. As to conditions: concentration not given here. An outline of the steps: as §1
Assay [3] relates to Alternaria porri. In words: Antifungal activity against Alternaria porri by food poison technique. In kind it is functional. As to conditions: read-out: ED50 (the source's name).
For assay [4], the system named is Spodoptera litura. The assay is described as follows: Insect growth regulatory activity against Spodoptera litura third-instar larvae assessed as normal adult level at 0.1% measured after 24 hr post compound treatment by leaf-dip method. In kind it is functional.
Assay [5] relates to Spodoptera litura. The assay is described as follows: Insecticidal activity against Spodoptera litura third-instar larvae exposed to 0.1% compound on ventral side of larvae assessed as mortality after 24 hr post compound treatment by contact method. It counts as functional. The method, boiled down: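 Topical treatment of third-instar larvae aged 7 ± 1 day. Each treatment was run in triplicate with solvent as control. Mortality was recorded after 24 h.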

Assay [6] has as its system Spodoptera litura. In words: Insect growth regulatory activity against Spodoptera litura third-instar larvae assessed as abnormal or dead larva level at 0.1% measured after 24 hr post compound treatment by leaf-dip method. In kind it is functional. An outline of the steps:
(§2)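 Third-instar larvae were reared on artificial diet, newly moulted and pre-weighed at 30–40 mg. The 0.1% solution was a stock, applied at different concentrations. Leaves on moistened filter paper in Petri dishes were sprayed with the test solution and dried. Ten larvae were placed per dish, in triplicate, with carrier-solvent controls. Larval weight, mortality, pupation, deformed pupae, intermediates, adult emergence and deformed adults were recorded after 24 h.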

Assay [7] concerns Spodoptera litura. The assay is described as follows: Insect growth regulatory activity against Spodoptera litura third-instar larvae assessed as mortality at 0.1% measured after 24 hr post compound treatment by leaf-dip method. In kind it is functional. The method, boiled down:
as §2

Assay [8] relates to Athelia rolfsii. In words: Antifungal activity against Athelia rolfsii by food poison technique. The following applies: Agroathelia rolfsii; read-out: ED50 (the source's name). It counts as functional.
Assay [9] has as its system Spodoptera litura. In words: Insect growth regulatory activity against Spodoptera litura third-instar larvae assessed as abnormal pupa or dead pupa level at 0.1% measured after 24 hr post compound treatment by leaf-dip method. In kind it is functional. An outline of the steps:
as §2

Assay [10] has as its system Fusarium oxysporum. In words: Antifungal activity against Fusarium oxysporum by food poison technique. In kind it is functional. The following applies: read-out: ED50 (the source's name).
Assay [11] relates to Macrophomina phaseolina. The assay is described as follows: Antifungal activity against Rhizoctonia bataticola by food poison technique. In kind it is functional. As to conditions: read-out: ED50 (the source's name).
For assay [12], the system named is Spodoptera litura. In words: Insecticidal activity against Spodoptera litura third-instar larvae fed on 0.1% compound pre-treated castor leaves assessed as mortality after 24 hr post compound treatment by feeding method. It counts as functional. The method, boiled down:
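Castor leaf was dipped for 2 s in a 0.1% solution, air-dried and placed on moist filter paper in 9 cm Petri plates. Third-instar larvae aged 7 ± 1 day were prestarved 4 h and released singly into each plate. There were thirty replications per treatment, with a solvent control. Mortality was scored at 24 h.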

Assay [13] relates to Spodoptera litura. In words: Insect growth regulatory activity against Spodoptera litura third-instar larvae assessed as growth inhibition index at 0.1% measured after 24 hr post compound treatment by leaf-dip method. It counts as functional.

A word on the inhibition: it is the change of the read-out against control, counted positive when it falls. As a reminder, the mortality is the share of the test organisms that died. Consider `COc1ccc(C2C3=C(CC(C)(C)CC3=S)Oc3ccc4ccccc4c32)cc1` (stereo not drawn), for which the inhibition in assay [1] is 5%; in [2], -4%. Moreover, the EC50 was determined as 406 µg/mL (≈ 1010 µM) in assay [3], 365 µg/mL (≈ 912 µM) in [8], 279 µg/mL (≈ 697 µM) in [10] and 478 µg/mL (≈ 1190 µM) in assay [11]. Besides, the Activity is on record as 60% in [4], 10% in assay [6] and 20% in assay [9]. Besides, the mortality in assay [5] was determined as 0%; in [7], 10%; in assay [12], 10%. In [13], the “growth inhibition (GI)” value came out at 40%.
